Source: ChEMBL document CHEMBL1833804, “Discovery of N-(3-(1-methyl-1,2,3,6-tetrahydropyridin-4-yl)-1H-indol-6-yl) thiophene-2-carboximidamide as a selective inhibitor of human neuronal nitric oxide synthase (nNOS) for the treatment of pain” (J Med Chem, 2011)
pIC50: −log10 of the molar value. Active and inactive are the calls of the source. The rule behind the calls is not given here.

Tests used:
Nitric oxide synthase 1 = Nitric oxide synthase 1 (Homo sapiens, UniProt P29475); experiment: Inhibition of human recombinant nNOS expressed in Sf9 cells assessed as inhibition of conversion of [3H]-L-arginine to [3H]-L-citrulline after 45 mins by liquid scintillation counting
Sequence of Nitric oxide synthase 1 (P29475 whole entry): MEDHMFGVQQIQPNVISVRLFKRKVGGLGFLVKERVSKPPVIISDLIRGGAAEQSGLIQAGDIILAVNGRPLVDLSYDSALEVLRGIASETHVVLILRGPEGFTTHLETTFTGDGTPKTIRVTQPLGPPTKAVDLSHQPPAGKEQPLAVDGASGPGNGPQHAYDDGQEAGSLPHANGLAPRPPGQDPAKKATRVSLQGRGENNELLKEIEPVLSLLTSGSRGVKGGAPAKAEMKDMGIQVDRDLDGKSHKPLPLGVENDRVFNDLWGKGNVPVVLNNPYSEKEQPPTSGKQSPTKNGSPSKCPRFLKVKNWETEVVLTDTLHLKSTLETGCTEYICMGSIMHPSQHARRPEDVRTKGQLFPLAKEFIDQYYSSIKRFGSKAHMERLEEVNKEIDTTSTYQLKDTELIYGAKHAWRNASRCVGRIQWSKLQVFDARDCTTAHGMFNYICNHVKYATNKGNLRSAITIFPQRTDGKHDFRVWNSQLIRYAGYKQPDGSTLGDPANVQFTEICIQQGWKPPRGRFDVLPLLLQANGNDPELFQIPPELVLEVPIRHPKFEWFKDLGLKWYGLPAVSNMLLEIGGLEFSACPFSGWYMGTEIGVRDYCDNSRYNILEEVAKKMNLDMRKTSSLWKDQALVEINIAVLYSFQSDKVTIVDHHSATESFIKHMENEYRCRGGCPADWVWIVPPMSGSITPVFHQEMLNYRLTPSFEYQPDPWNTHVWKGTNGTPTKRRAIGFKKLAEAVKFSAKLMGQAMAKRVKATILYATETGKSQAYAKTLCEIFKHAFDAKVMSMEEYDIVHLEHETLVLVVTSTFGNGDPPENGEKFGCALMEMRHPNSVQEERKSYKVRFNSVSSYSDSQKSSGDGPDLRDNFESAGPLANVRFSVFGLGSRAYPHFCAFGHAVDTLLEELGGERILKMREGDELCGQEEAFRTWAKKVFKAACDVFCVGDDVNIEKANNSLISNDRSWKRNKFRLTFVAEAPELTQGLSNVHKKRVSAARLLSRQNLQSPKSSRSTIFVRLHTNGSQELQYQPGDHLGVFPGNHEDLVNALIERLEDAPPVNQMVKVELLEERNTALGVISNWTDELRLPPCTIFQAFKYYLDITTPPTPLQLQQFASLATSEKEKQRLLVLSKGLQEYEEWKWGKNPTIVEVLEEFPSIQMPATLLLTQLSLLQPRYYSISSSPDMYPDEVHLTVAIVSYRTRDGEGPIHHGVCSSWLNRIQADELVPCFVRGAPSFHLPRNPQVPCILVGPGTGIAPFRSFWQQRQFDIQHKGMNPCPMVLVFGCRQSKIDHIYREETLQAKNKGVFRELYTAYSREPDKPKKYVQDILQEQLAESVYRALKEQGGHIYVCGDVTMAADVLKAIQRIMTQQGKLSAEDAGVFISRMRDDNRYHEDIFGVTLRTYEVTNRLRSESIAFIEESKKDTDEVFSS
Summary of the method: (§1)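 Recombinant human eNOS or nNOS from baculovirus-infected Sf9 cells in 40 mM HEPES pH 7.4 with 2.4 mM CaCl2, 1 mM MgCl2, 1 mg/mL BSA, 1 mM EDTA, 1 mM DTT, 1 μM FMN, 1 μM FAD, 10 μM BH4, 1 mM NADPH and 1.2 μM CaM. Compound preincubated 15 min at RT, then [3H]-L-arginine conversion ran 45 min at 37 °C. Stopped with pH 5.5 HEPES/EGTA/EDTA buffer. [3H]-citrulline separated on Dowex and counted by scintillation. Duplicates.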

[1] = molecular target: Nitric oxide sythases; iNOS & nNOS (Homo sapiens) (UniProt P29475+P35228); experiment: Selectivity ratio of IC50 for human recombinant iNOS to IC50 for human recombinant nNOS
Sequence of Nitric oxide sythases; iNOS & nNOS (Homo sapiens) (P29475 whole entry, looked up): as the sequence (P29475 whole entry) above
Sequence of Nitric oxide sythases; iNOS & nNOS (Homo sapiens) (P35228 whole entry, looked up): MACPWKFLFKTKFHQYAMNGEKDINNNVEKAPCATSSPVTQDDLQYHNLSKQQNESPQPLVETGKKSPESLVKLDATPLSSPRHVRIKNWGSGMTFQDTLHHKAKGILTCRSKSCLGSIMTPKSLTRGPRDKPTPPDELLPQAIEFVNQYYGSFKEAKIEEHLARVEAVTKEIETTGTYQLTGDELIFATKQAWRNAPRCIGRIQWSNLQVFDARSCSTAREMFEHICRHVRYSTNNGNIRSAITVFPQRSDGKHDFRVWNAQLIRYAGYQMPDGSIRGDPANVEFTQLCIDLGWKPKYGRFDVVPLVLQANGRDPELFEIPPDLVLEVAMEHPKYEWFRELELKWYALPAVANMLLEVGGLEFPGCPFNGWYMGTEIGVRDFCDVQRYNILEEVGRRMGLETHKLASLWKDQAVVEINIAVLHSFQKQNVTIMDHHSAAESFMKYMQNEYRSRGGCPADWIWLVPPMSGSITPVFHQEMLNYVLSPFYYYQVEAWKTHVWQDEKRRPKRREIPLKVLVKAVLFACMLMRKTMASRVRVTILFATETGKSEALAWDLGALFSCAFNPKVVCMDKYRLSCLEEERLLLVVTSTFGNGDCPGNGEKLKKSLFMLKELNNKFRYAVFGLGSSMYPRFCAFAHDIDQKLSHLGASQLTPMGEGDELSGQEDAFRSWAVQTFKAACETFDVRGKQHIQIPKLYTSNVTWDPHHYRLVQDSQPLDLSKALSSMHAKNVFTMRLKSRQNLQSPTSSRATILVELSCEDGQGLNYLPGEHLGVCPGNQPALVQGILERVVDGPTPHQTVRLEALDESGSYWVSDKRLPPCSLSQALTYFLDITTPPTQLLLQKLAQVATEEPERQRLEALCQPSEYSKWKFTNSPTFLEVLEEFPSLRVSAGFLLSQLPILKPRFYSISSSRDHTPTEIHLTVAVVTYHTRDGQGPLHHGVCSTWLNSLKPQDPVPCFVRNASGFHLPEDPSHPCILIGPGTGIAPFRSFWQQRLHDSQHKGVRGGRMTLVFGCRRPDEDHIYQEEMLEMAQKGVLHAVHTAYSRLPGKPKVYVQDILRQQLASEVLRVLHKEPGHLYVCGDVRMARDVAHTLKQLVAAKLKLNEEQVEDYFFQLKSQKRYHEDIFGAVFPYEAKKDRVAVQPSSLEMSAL
Summary of the method: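 Recombinant human nNOS and iNOS were expressed in baculovirus-infected Sf9 cells, and the assay measured [³H]-L-arginine to [³H]-L-citrulline conversion. nNOS buffer: 40 mM HEPES pH 7.4 with CaCl₂, MgCl₂, BSA, 1 mM NADPH and 1.2 μM CaM. iNOS buffer: 100 mM HEPES pH 7.4 with 120 μM NADPH and 100 nM CaM. Compound was preincubated 15 min at RT, then reacted 45 min at 37 °C. Citrulline was separated on DOWEX and counted by scintillation, in duplicate. The ratio is IC50 iNOS/IC50 nNOS.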

[2] = molecular target: Nitric oxide synthase, inducible (Homo sapiens, UniProt P35228); experiment: Inhibition of human recombinant iNOS expressed in Sf9 cells assessed as inhibition of conversion of [3H]-L-arginine to [3H]-L-citrulline after 45 mins by liquid scintillation counting
Sequence of Nitric oxide synthase, inducible (P35228 whole entry): as the sequence (P35228 whole entry, looked up) above
Summary of the method: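 Recombinant human iNOS from baculovirus-infected Sf9 cells in 100 mM HEPES pH 7.4 with 1 mM CaCl2, 1 mM EDTA, 1 mM DTT, 1 μM FMN, 1 μM FAD, 10 μM BH4, 120 μM NADPH and 100 nM CaM. Compound preincubated 15 min at RT, then 45 min at 37 °C. [3H]-citrulline from [3H]-L-arginine separated on Dowex and counted by scintillation. Duplicates.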

[3] = molecular target: T1, Nitric oxide synthase 3 (Homo sapiens) (UniProt P29474); experiment: Inhibition of eNOS in human arteries precontracted with U46619 assessed as inhibition of acteylcholine-induced vasorelaxation at 1 to 100 uM after 50 mins in the presence of 1 mM L-arginine
T1 sequence (whole entry): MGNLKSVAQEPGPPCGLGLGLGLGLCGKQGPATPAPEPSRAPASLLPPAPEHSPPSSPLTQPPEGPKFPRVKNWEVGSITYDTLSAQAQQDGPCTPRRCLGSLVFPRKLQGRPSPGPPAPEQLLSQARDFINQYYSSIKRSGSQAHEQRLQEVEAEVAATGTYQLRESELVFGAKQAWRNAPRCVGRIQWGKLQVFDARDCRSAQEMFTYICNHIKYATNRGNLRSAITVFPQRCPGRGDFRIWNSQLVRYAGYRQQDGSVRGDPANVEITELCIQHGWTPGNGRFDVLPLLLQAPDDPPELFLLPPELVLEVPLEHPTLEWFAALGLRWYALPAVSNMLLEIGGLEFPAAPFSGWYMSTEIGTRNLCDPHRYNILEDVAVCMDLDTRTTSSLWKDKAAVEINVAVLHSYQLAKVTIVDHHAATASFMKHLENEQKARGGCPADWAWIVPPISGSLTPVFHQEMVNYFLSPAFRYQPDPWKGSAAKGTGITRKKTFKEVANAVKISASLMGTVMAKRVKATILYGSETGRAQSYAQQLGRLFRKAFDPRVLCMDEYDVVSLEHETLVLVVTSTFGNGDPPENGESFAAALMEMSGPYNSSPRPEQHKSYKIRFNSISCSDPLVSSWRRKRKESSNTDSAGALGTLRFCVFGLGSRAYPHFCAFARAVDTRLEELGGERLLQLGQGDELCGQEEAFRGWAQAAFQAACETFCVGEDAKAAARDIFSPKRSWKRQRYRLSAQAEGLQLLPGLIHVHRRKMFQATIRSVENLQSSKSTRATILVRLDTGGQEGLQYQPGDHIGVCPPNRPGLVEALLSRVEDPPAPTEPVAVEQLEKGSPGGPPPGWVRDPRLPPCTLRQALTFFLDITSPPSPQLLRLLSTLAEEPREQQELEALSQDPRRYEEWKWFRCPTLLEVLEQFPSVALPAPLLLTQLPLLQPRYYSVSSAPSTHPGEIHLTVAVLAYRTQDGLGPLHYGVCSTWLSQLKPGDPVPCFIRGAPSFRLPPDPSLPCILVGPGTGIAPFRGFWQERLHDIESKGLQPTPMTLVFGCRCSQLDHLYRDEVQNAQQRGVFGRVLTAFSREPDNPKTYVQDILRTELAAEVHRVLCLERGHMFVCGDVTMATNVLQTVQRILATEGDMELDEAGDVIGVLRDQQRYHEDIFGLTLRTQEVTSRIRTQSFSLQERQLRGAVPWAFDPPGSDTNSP
Summary of the method: (§2)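 Human resistance artery rings of about 2 mm from surgical explants, wire-mounted in myograph baths of Krebs-bicarbonate PSS gassed with 95% O2/5% CO2 at 37 °C. Rings equilibrated at least 30 min with washes every 15 min, then standardised. Isometric tension recorded during ACh relaxation (10^-10 to 10^-5 M).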

Nitric oxide synthase 3 = molecular target: T2, Nitric oxide synthase 3 (Homo sapiens, UniProt P29474); experiment: Inhibition of human recombinant eNOS expressed in Sf9 cells assessed as inhibition of conversion of [3H]-L-arginine to [3H]-L-citrulline after 45 mins by liquid scintillation counting; summary of the method: as §1
T2 sequence (P29474 whole entry): T1 sequence (whole entry)

Rattus norvegicus [4] = experiment: Analgesic activity in ip dosed rat spinal nerve ligation model assessed as reversal of thermal hyperalgesia measured after 60 to 120 mins; assay type: functional, organism-based
Summary of the method: (§3)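 Rat Chung model: L5 and L6 spinal nerves tightly ligated with 4-0 silk distal to the DRG under halothane anaesthesia, animals recovered in individual cages. Single intraperitoneal dose, 10 or 60 mg/kg. Read-out was paw withdrawal latency to radiant heat, expressed as percent reversal of thermal hyperalgesia over time after dosing.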

Cytochrome P450 2C19 = Cytochrome P450 2C19 (Homo sapiens, UniProt P33261); experiment: Inhibition of CYP2C19 using CEC as substrate; assay type: ADME
Sequence of Cytochrome P450 2C19 (P33261 whole entry): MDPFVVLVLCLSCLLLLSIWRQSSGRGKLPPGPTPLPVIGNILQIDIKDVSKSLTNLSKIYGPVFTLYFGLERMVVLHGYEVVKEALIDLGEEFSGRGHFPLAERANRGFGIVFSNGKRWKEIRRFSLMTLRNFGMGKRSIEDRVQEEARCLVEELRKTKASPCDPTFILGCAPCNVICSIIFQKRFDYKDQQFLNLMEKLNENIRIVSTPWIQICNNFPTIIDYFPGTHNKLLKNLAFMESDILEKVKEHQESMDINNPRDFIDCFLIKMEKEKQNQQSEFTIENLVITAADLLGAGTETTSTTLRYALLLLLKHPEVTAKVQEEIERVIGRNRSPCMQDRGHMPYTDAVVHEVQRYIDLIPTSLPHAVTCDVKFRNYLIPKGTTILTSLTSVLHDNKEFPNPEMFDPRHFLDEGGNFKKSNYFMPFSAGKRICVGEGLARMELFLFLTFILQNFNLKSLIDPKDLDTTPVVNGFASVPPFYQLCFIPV
Summary of the method: (§4)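 Insect-cell microsomes expressing single human CYP isozymes, incubated at 37 °C with an NADPH regenerating system (NADP+, glucose-6-phosphate, G6P dehydrogenase, MgCl2) and an isozyme-specific fluorogenic substrate. Formation of the fluorescent metabolite was measured with and without test compound across 0.0457–100 μM. An enzyme-selective inhibitor served as positive control. Duplicate determinations, IC50 reported.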

Cytochrome P450 2C9 = Cytochrome P450 2C9 (Homo sapiens, UniProt P11712); experiment: Inhibition of CYP2C9 using MFC as substrate; assay type: ADME; summary of the method: as §4
Sequence of Cytochrome P450 2C9 (P11712 whole entry): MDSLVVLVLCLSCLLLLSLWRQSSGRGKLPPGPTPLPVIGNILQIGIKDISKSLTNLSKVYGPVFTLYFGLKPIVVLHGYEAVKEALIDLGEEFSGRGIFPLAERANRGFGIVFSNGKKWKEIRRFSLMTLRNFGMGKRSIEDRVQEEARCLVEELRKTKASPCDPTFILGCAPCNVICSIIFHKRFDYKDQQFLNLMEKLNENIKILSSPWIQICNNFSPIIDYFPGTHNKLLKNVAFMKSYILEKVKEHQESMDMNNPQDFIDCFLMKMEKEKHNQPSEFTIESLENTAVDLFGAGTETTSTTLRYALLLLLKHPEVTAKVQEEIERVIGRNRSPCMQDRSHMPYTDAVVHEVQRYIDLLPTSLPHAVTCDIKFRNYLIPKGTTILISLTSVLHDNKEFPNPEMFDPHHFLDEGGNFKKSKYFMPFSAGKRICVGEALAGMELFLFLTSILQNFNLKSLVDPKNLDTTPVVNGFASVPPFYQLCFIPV

Cytochrome P450 3A4 [5] = molecular target: T3, Cytochrome P450 3A4 (Homo sapiens, UniProt P08684); experiment: Inhibition of CYP3A4 using BQ as substrate; assay type: ADME; summary of the method: as §4
T3 sequence (P08684 whole entry): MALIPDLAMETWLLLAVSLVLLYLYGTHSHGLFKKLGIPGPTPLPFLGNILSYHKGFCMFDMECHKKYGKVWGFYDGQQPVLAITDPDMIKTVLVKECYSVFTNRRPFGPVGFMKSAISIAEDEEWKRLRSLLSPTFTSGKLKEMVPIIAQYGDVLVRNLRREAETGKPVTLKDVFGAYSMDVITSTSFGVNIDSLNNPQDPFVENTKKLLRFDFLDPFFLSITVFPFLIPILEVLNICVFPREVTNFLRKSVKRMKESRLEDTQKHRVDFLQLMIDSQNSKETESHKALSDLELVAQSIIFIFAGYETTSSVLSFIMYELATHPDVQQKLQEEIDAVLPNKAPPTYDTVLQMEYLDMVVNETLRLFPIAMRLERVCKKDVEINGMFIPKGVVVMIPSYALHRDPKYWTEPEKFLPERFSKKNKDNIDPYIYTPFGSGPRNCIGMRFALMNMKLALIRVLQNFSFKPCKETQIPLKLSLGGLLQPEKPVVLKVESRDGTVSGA

Cytochrome P450 1A2 = molecular target: T4, Cytochrome P450 1A2 (Homo sapiens, UniProt P05177); experiment: Inhibition of CYP1A2 using CEC as substrate; assay type: ADME; summary of the method: as §4
T4 sequence (P05177 whole entry): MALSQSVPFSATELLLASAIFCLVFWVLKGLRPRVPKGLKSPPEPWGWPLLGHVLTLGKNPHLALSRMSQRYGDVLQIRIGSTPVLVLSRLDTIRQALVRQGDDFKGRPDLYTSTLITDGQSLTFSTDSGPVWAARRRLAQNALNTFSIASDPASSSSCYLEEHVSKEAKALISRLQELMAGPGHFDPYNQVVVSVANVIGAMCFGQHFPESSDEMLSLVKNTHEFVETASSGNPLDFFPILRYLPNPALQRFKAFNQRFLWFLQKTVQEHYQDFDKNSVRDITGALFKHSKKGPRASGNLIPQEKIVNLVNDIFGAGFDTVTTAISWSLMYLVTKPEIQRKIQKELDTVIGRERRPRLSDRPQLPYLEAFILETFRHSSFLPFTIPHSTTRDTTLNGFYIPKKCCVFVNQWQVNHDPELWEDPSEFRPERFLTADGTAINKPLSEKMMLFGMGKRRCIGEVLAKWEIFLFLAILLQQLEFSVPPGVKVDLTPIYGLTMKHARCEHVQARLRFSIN

Rattus norvegicus [6] = experiment: Analgesic activity in rat SNL model assessed as reversal of thermal hyperalgesia at 60 mg/kg, ip administered as single dose measured at 90 mins; assay type: functional; settings: route intraperitoneal; summary of the method: as §3
Cytochrome P450 2D6 = Cytochrome P450 2D6 (Homo sapiens, UniProt P10635); experiment: Inhibition of CYP2D6 using AMMC as substrate; assay type: ADME; summary of the method: as §4
Sequence of Cytochrome P450 2D6 (P10635 whole entry): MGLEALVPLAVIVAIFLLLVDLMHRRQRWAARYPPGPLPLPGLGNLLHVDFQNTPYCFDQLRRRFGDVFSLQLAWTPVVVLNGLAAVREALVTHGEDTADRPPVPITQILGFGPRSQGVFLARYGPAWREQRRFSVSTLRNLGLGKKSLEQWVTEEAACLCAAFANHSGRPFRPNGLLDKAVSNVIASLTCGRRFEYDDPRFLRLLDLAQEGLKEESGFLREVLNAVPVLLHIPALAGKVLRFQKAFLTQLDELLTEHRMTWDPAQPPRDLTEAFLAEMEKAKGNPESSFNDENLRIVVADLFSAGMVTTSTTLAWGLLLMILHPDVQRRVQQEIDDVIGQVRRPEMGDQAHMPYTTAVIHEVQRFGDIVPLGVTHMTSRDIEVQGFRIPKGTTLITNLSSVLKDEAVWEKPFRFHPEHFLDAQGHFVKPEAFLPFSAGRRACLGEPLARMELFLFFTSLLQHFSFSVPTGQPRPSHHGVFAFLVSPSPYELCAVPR

Cytochrome P450 3A4 [7] = molecular target: T3, Cytochrome P450 3A4; experiment: Inhibition of CYP3A4 using BFC as substrate; assay type: ADME; summary of the method: as §4
[8] = molecular target: T1, Nitric oxide synthase 3 (Homo sapiens); experiment: Inhibition of eNOS in human arteries precontracted with U46619 assessed as inhibition of acteylcholine-induced vasorelaxation at 1 to 100 uM after 50 mins; summary of the method: as §2
[9] = molecular target: T1, Nitric oxide synthase 3 (Homo sapiens); experiment: Inhibition of eNOS in human arteries precontracted with U46619 assessed as inhibition of acteylcholine-induced vasorelaxation at 100 uM after 50 mins in the presence of 1 mM L-arginine; summary of the method: as §2
[10] = molecular target: T1, Nitric oxide synthase 3 (Homo sapiens); experiment: Inhibition of eNOS in human arteries precontracted with U46619 assessed as inhibition of acteylcholine-induced vasorelaxation after 50 mins; summary of the method: as §2
Gerbillinae = experiment: Neuroprotective activity in gerbil cerebral ischemia model; assay type: functional
Homo sapiens = species: Homo sapiens; experiment: Antimigraine activity in migraine patients relative to placebo treated control; assay type: functional

SMILES | pIC50 (Nitric oxide synthase 1) | Ratio IC50 [1] | pIC50 [2] | pIC50 (Nitric oxide synthase 3) | also measured
N=C(Nc1ccc2c(C3=CN4CCC3CC4)c[nH]c2c1)c1cccs1 | 5.82 | 6 | 5.08 | – | –
CN1CC=C(c2c[nH]c3cc(NC(=N)c4cccs4)ccc23)CC1.Cl.Cl | 6.10 | 15 | 4.91 | 4.58 | inhibition [3]: inactive; Activity (Rattus norvegicus [4]): Dose-dependent effect; pIC50 (Cytochrome P450 2C19): 4.40; pIC50 (Cytochrome P450 2C9; read-out: IC50): 4.14; pIC50 (Cytochrome P450 3A4 [5]): < 4.00; pIC50 (Cytochrome P450 1A2; read-out: IC50): < 4.00; Activity (Rattus norvegicus [6]): 67%; pIC50 (Cytochrome P450 2D6): 4.20; pIC50 (Cytochrome P450 3A4 [7]): 4.13; inhibition [8]: inactive
Cl.Cl.N=C(Nc1ccc2c(C3CN4CCC3CC4)c[nH]c2c1)c1cccs1 (single isomer, unassigned; enantiomer 2) | 6.35 | – | 3.86 | 4.39 | pIC50 (Cytochrome P450 2C19): 4.30; IC50 (Cytochrome P450 2C9): Not Active; pIC50 (Cytochrome P450 3A4 [5]): < 4.00; IC50 (Cytochrome P450 1A2): Not Active; pIC50 (Cytochrome P450 2D6): < 4.00; pIC50 (Cytochrome P450 3A4 [7]): 4.00
COC(=O)[C@@H](N)CCCNC(=N)N[N+](=O)[O-] | 6.16 | 1.2 | 6.08 | 6.17 | inhibition [9]: inactive; inhibition [10]: Dose-dependent effect
CN1CCC[C@@H]1CCn1ccc2ccc(/N=C(\N)c3cccs3)cc21 | – | 225 | – | – | –
CN1CCC(c2c[nH]c3cc(NC(=N)c4cccs4)ccc23)CC1 | 6.92 | 78 | – | 4.97 | –
FC(F)(F)c1ccccc1-n1ccnc1 | – | – | – | – | Activity (Gerbillinae): 8%
N=C(Nc1ccc(CCNCc2cccc(Cl)c2)cc1)c1cccs1 | – | – | – | – | Activity (Gerbillinae): 44%
N=C(Nc1ccc2c(C3CN4CCC3CC4)c[nH]c2c1)c1cccs1 (single isomer, unassigned; enantiomer 1) [listing 1 of 2 here] | 6.28 | – | 4.28 | 4.63 | –
N=C(Nc1ccc2c(C3CN4CCC3CC4)c[nH]c2c1)c1cccs1 (racemic) [listing 1 of 2 here] | 5.91 | – | 4.74 | 4.48 | –
CN1CCC(c2c[nH]c3cc(NC(=N)c4cccs4)ccc23)C1 (stereo unspecified) | – | 13 | 5.59 | – | –
CNC(=N)NCCC[C@H](N)C(=O)O.Cl.Cl | – | – | – | – | Activity (Homo sapiens): 67%
N=C(Nc1ccc2c(C3CN4CCC3CC4)c[nH]c2c1)c1cccs1 (single isomer, unassigned; enantiomer 2) | – | 309 | – | – | –
N=C(Nc1ccc2c(C3CN4CCC3CC4)c[nH]c2c1)c1cccs1 (racemic) [listing 2 of 2 here] | – | 15 | – | – | –
O=[N+]([O-])c1cccc2cn[nH]c12 [7-NITROINDAZOLE] | – | – | – | – | Activity (Gerbillinae): 22%
N=C(Nc1ccc2c(C3CN4CCC3CC4)c[nH]c2c1)c1cccs1 (single isomer, unassigned; enantiomer 1) [listing 2 of 2 here] | – | 98 | – | – | –
